Laboratory results published in ChEMBL document CHEMBL1909547, “Discovery of spiropiperidine-based potent and selective Orexin-2 receptor antagonists” (Bioorg Med Chem Lett, 2011).
≈ marks a conversion by molar mass, not a printed value.

What was measured:
Orexin receptor type 2 = molecular target: T1, Orexin receptor type 2 (Homo sapiens, UniProt O43614); assay: Antagonist activity at OX2R expressed in dihydrofolate reductase deficient CHO cells assessed as inhibition of orexin A-induced intracellular calcium mobilization by FLIPR assay; type: functional, cell-based
T1 sequence (O43614 whole entry): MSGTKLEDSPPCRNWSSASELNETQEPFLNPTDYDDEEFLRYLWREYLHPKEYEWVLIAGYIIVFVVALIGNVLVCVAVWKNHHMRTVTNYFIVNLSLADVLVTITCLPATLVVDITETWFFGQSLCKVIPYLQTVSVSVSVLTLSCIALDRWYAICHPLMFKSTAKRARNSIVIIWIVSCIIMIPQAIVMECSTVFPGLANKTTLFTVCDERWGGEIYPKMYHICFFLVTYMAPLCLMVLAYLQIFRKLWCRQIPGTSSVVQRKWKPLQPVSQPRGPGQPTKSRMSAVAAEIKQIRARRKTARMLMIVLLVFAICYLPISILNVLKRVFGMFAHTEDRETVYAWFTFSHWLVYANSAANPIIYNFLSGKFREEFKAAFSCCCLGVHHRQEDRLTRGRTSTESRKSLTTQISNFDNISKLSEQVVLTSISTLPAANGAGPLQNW

[1] = Selectivity ratio of IC50 for OX1R to IC50 for OX2R
[2] = molecular target: T2, Orexin/Hypocretin receptor type 1 (Homo sapiens, UniProt O43613); assay: Antagonist activity at OX1R expressed in dihydrofolate reductase deficient CHO cells assessed as inhibition of orexin A-induced intracellular calcium mobilization by FLIPR assay; type: functional, cell-based
T2 sequence (O43613 whole entry): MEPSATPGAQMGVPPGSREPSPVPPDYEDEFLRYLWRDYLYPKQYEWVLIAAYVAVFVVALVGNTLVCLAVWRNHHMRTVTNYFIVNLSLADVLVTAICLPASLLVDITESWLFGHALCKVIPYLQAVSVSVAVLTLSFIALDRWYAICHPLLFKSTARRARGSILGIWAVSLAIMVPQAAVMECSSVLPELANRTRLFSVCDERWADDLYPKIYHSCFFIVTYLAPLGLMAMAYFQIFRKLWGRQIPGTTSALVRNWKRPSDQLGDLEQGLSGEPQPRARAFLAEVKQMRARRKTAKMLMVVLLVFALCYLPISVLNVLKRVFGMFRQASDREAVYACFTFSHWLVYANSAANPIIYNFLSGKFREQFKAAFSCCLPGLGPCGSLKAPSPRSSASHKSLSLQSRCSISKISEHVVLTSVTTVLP

[3] = Solubility of the compound in intestine simulated fluid JP2; type: physicochemical
Procedure, shortened: (§1)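 Solubility was measured in the Japanese Pharmacopoeia dissolution fluids. JP1 is the first fluid, an acidic stomach-simulating solution. JP2 is the second fluid, a buffer that mimics intestinal pH.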

[4] = Lipophilicity, log D of the compound; type: physicochemical; conditions: octanol/water
[5] = Solubility of the compound in stomach simulated fluid JP1; type: physicochemical; procedure, shortened: as §1

| IC50 (Orexin receptor type 2) [nM] | Ratio IC50 [1] | IC50 [2] [nM] | solubility [3] [µg/mL] | logD [4] | solubility [5] [µg/mL] | SMILES |
| --- | --- | --- | --- | --- | --- | --- |
| 230 | 7 | 1600 | – | – | – | O=S(=O)(c1ccccc1)N1CCOC12CCN(c1cnc3ccccc3n1)CC2 |
| 710 | 8.9 | 6300 | 1700 (≈ 4.23 mM) | 1.82 | < 70 | O=C(Nc1ccccc1)N1CCC2(CC1)OCCN2S(=O)(=O)c1ccccc1 |
| 3.3 | 450 | 1500 | 4500 (≈ 9.38 mM) | 1.35 | 5900 (≈ 12.3 mM) | COc1ccc(S(=O)(=O)N2CCOC23CCN(C(=O)Nc2ccccc2)CC3F)cc1OC (stereo not given) |
| 170 | 1.6 | 280 | 34000 | 2.04 | 45000 | O=C(Nc1ccccc1)N1CCC2(OCCN2S(=O)(=O)c2ccccc2)[C@H](F)C1 (mixture of isomers) |
| 220 | 11 | 2500 | 12000 | 1.5 | 8500 | O=C(Nc1ccccc1)N1CCC2(OCCN2S(=O)(=O)c2ccccc2)[C@@H](F)C1 (mixture of isomers) |
| 1000 | > 10 | > 10000 | 18000 (≈ 41.1 mM) | 1.93 | 21000 (≈ 48 mM) | O=C(Nc1ccccc1)N1CCC2(OCCN2S(=O)(=O)c2ccccc2)C(F)(F)C1 (racemic) |
| 130 | 18 | 2300 | 2400 (≈ 5.34 mM) | 1.75 | 2100 (≈ 4.67 mM) | COc1cccc(S(=O)(=O)N2CCOC23CCN(C(=O)Nc2ccccc2)CC3F)c1 (racemic) |
| 87 | 18 | 1600 | 580 (≈ 1.29 mM) | 1.63 | 490 (≈ 1.09 mM) | COc1ccc(S(=O)(=O)N2CCOC23CCN(C(=O)Nc2ccccc2)CC3F)cc1 (racemic) |
